Experimental data pooled from the literature.
Lines come from different studies, so protocols differ.
Target: Tyrosine-protein kinase ZAP-70 (ZAP70, Homo sapiens, UniProt P43403)
Sequence (P43403 1-619, as in one of the studies): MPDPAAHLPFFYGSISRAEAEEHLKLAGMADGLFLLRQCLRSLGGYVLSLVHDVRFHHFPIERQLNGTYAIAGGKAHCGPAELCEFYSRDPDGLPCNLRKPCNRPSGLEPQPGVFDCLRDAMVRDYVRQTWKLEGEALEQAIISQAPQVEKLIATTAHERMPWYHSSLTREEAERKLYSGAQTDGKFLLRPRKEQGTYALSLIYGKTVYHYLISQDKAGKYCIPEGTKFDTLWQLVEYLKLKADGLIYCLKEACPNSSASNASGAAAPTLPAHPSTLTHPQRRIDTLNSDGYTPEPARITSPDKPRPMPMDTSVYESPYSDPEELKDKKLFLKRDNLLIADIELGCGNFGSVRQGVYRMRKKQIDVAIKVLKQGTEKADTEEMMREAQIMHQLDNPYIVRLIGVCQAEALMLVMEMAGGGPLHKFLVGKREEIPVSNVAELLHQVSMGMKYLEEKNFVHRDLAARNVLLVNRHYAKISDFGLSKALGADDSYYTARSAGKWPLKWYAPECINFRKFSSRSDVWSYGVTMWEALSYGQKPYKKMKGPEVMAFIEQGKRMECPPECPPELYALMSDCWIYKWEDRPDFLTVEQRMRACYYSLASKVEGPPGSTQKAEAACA

SMILES	effect on	method	concentration	remaining binding
CN(C)c1nccc(-c2cnn3ncccc23)n1	binding	–	1 µM	72%
C[C@@H](c1cccc(C#N)c1)n1cc(Cl)cc(C(N)=O)c1=N	cell-free assay	competition with immobilised ligand	1 µM	84%
N[C@@H]1CCN(c2nccc(-c3cnn4ncccc34)n2)C1	binding	–	1 µM	53%
O=C(O)[C@@H]1[C@@H](Cn2nnc3ccccc3c2=O)CC[C@H]1C(=O)c1ccc(OCCC2CCOCC2)cc1	cell-free assay	competition with immobilised ligand	1 µM	99%
Nc1ncc2c(n1)-c1c([nH]c3ccc(C#CC4CC4)cc13)CCCC2	binding	competition with immobilised ligand	1 µM	92%
Cc1cnc(Nc2ccc(C(=O)N3CCC(N4CCCC4)CC3)cc2)nc1-c1cc2ccccc2s1	binding	competition with immobilised ligand	1 µM	46%
COc1ccc2c(O[C@@H]3C[C@H]4C(=O)N[C@]5(C(=O)O)CC5/C=C\CCCCC[C@H](NC(=O)OC5CCCC5)C(=O)N4C3)cc(-c3csc(NC(=O)C(C)C)n3)nc2c1C (stereo partly shown)	cell-free assay	competition with immobilised ligand	1 µM	100%
O=C(Nc1c[nH]nc1C(=O)NC1CCNCC1)c1cc(F)cc(F)c1	binding	competition with immobilised ligand	1 µM	87%
Cc1nc(N2CC[C@@H](O)C2)ncc1-c1cc(C(F)(F)F)cc2[nH]ncc12	binding	competition with immobilised ligand	1 µM	65%
CC1CCCN1c1nccc(-c2cnn3ncccc23)n1 (stereo not shown)	binding	–	1 µM	100%
O=C(c1ccc(Nc2ncc(Cl)c(-c3ccc(Cl)s3)n2)cc1)N1CCC(N2CCCC2)CC1	binding	competition with immobilised ligand	1 µM	23%
O=C(N1CCS(=O)(=O)CC1)N1C[C@H](c2ccc(OC(F)(F)F)cc2)C[C@H](c2nc(C3CC3)no2)C1	cell-free assay	competition with immobilised ligand	1 µM	90%
CN(C)c1ncc(F)c(-c2cnn3ncccc23)n1	binding	–	1 µM	79%
C=CC(=O)N1CCC(C(=O)NCC(=O)N2CCN(c3nc(-c4cnc(N)nc4C(F)F)nc(N4CCOCC4)n3)CC2)CC1	binding	competition with immobilised ligand	1 µM	100%
Cc1nc(C2CCN(C(=O)c3ccc(OC(F)(F)F)cc3N)CC2)c2ncc(N3CCN(C)CC3)cc2n1	cell-free assay	competition with immobilised ligand	1 µM	100%
C[C@@H]1CCN(c2nccc(-c3cnn4ncccc34)n2)C1	binding	–	1 µM	75%
COc1ncc2cc3ccccc3nc2c1C#N	cell-free assay	competition with immobilised ligand	5 µM	88%
CCN1CCN(Cc2ccc(C(=O)Nc3ccc(C)c(Oc4ccc5c(c4)CC(=O)N5)c3)cc2C(F)(F)F)CC1	binding	competition with immobilised ligand	1 µM	100%
COc1ccnn2ncc(-c3ccnc(N(C)C)n3)c12	binding	–	1 µM	86%
O=C(NCCCN1CCOCC1)c1ccc(Nc2nccc(-c3cc4ccccc4s3)n2)cc1	binding	competition with immobilised ligand	1 µM	69%
C[C@@H]1CN(c2ccc3ncc(-c4ccc5[nH]nc(C6CC6)c5c4)n3n2)C[C@H](C)O1	binding	competition with immobilised ligand	0.5 µM	100%
Cc1cnn2ncc(-c3ccnc(N(C)C)n3)c2c1	binding	–	1 µM	100%
C[C@@H](c1ccc(-n2cnc3c(N)ncnc32)cc1)N1CCc2nn(C)c(Cc3ccccc3)c2C1=O	binding	competition with immobilised ligand	0.1 µM	94%
O=C(NCCCC1CCCCC1)c1ccc(CNC(=O)c2cnn(-c3ccccc3)c2C(F)(F)F)cc1	cell-free assay	competition with immobilised ligand	0.1 µM	100%
COc1cnc(Nc2cccc(S(N)(=O)=O)c2)nc1N1CCN(c2ccccc2)C(=O)C1	binding	competition with immobilised ligand	1 µM	43%
